# Peptide text beside a SMILES is read from it.
# Tests used:
# [1] = Selectivity is the ratio of inhibitory concentrations at alpha4-beta1 integrin to alpha4-beta7 integrin
# Integrin alpha-4/beta-7 = target: T1, Integrin alpha-4/beta-7 (Homo sapiens, UniProt P13612+P26010); experiment: Ability to block the alpha4-beta7 integrin-MAdCAM-1 binding interaction using a protein ELISA format; assay type: protein-complex assay
# T1 sequence (P13612 whole entry): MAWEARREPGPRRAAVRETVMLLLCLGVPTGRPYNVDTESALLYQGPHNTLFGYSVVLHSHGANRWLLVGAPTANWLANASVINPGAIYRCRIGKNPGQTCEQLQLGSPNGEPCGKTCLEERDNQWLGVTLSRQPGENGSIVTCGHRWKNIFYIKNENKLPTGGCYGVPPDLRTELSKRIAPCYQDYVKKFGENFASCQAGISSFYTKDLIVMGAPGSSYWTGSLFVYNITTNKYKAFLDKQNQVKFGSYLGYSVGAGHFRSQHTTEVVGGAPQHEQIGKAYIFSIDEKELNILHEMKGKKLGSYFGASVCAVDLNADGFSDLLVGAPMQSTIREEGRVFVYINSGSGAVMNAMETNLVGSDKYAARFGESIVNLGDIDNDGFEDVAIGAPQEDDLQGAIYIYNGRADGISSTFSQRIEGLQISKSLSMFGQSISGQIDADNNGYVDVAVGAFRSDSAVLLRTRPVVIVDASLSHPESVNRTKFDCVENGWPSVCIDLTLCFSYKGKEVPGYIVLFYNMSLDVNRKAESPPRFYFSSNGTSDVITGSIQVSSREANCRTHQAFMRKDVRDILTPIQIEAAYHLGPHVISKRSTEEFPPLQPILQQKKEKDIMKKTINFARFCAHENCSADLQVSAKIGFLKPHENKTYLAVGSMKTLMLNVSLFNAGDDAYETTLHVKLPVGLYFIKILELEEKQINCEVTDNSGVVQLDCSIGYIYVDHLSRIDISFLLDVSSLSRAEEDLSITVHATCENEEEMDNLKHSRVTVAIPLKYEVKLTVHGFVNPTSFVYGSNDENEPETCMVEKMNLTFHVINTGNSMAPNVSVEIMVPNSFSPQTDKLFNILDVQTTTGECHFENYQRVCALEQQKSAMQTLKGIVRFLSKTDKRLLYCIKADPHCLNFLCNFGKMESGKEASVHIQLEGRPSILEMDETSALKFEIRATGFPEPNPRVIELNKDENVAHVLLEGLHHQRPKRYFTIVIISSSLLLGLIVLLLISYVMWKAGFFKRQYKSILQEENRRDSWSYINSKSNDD
# T1 sequence (P26010 whole entry): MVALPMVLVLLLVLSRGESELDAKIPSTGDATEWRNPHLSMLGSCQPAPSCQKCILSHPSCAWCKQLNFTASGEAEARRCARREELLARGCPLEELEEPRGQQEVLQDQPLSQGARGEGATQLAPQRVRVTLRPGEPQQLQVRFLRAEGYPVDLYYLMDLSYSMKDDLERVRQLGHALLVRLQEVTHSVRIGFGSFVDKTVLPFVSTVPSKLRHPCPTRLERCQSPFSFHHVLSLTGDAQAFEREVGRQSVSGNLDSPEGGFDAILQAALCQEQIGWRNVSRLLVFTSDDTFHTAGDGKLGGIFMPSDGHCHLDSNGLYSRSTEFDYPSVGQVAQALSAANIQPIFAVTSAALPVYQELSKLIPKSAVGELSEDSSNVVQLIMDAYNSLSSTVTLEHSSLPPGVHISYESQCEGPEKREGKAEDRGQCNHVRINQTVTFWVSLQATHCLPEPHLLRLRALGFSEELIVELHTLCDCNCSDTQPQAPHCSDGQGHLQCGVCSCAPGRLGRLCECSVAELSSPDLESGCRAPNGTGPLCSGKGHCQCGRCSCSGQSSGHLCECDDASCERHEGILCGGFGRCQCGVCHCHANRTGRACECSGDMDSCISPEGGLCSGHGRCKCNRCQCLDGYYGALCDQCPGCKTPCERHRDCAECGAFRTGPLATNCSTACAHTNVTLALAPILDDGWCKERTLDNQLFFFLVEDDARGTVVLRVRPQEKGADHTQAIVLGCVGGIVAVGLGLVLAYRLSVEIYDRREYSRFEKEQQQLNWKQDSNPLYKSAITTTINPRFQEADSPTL
# Method in brief: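 Plates coated overnight at 4 °C with anti-human α4 antibody 9F10 (2 µg/mL), blocked in Tris pH 7.5 buffer with 1 mM MnCl2, Tween-20 and 0.5% BSA, then loaded with α4β7 purified from transfected JY cells (2 µg/mL). Compounds (1 nM–200 µM final, triplicate) plus MAdCAM-1-Ig-HRP (1 µg/mL), 2 h room temperature. TMB read at 450 nm; IC50 at half-maximal absorbance.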
# Integrin alpha-4/beta-1 = Integrin alpha-4/beta-1 (Homo sapiens, UniProt P05556+P13612); experiment: Inhibitory concentration affording 50% inhibition of alpha4-beta1 integrin binding to VCAM-1, using ELISA assay.; assay type: protein-complex assay
# Method in brief: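 α4β1 extracted from Ramos cell membranes (lectin chromatography, gel filtration in 1% octylglucoside), with 1 mM MnCl2 throughout. Wells coated with 4 µg/mL recombinant soluble human VCAM-1 (5 N-terminal Ig domains, from CHO cells) and blocked with 1% BSA. Inhibitor and receptor 2 h at 37 °C in Tris pH 7.4. Bound receptor detected with anti-β1 mAb 2D4.6, then HRP anti-mouse and TMB at 450 nm. IC50 at half-maximal absorbance.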
# Chain of Integrin alpha-4/beta-1 (P05556 whole entry, one chain of several, the tested form may be a part): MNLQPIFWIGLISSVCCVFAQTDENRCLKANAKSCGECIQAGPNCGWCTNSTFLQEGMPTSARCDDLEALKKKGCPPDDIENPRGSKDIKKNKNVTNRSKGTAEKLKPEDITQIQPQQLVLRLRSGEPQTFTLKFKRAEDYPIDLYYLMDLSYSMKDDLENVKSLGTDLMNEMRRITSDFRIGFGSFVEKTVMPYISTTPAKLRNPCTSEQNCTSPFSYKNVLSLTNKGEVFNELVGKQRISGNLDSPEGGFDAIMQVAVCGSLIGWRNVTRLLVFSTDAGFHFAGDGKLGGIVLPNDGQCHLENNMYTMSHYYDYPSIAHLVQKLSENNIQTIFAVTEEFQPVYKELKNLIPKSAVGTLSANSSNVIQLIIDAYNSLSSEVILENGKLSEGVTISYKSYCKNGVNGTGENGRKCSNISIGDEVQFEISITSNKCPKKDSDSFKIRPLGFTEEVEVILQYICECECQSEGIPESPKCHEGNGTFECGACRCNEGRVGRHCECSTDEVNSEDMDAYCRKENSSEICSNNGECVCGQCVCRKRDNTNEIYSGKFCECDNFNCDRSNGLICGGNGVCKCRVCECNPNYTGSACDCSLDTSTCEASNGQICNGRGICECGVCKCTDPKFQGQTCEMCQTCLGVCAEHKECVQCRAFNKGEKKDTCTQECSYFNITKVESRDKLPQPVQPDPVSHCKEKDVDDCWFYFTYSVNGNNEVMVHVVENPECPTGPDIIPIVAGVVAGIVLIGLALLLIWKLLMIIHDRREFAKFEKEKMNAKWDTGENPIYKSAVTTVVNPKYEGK
Ratio [1],IC50 (Integrin alpha-4/beta-7) [nM],IC50 (Integrin alpha-4/beta-1) [nM],SMILES
14,,,CC[C@H](C)[C@H]1NC(=O)[C@H]([C@@H](C)O)NC(=O)[C@@H](CC(=O)O)NC(=O)[C@H](CO)NC(=O)[C@@H](CCCN=C(N)N)NC(=O)[C@H](N)CSSC[C@H](C(N)=O)NC1=O
35,,,CC(C)C[C@H]1NC(=O)[C@H]([C@@H](C)O)NC(=O)[C@@H](CC(=O)O)NC(=O)[C@H](CO)NC(=O)[C@@H](CCCN=C(N)N)NC(=O)[C@H](N)CSSC[C@H](C(N)=O)NC1=O
3.5,,,CC(C)C[C@H]1NC(=O)[C@H]([C@@H](C)O)NC(=O)[C@@H](CC(=O)O)NC(=O)[C@H]([C@@H](C)O)NC(=O)[C@@H](CCCN=C(N)N)NC(=O)[C@H](N)CSSC[C@H](C(N)=O)NC1=O
0.1,,,CC(C)C[C@H]1NC(=O)[C@H]([C@@H](C)O)NC(=O)[C@@H](CCC(=O)O)NC(=O)[C@H](CO)NC(=O)[C@@H](CCCN=C(N)N)NC(=O)[C@H](N)CSSC[C@H](C(N)=O)NC1=O
0.9,,,C[C@@H](O)[C@@H]1NC(=O)[C@@H](CC(=O)O)NC(=O)[C@H](CO)NC(=O)[C@@H](CCCN=C(N)N)NC(=O)[C@H](N)CSSC[C@H](C(N)=O)NC(=O)[C@H]2CCCN2C1=O
0.06,,,CC(C)C[C@H]1NC(=O)[C@H]([C@@H](C)O)NC(=O)[C@@H](CC(N)=O)NC(=O)[C@H](CO)NC(=O)[C@@H](CCCN=C(N)N)NC(=O)[C@H](N)CSSC[C@H](C(=O)O)NC1=O
48,,,CC(C)C[C@H]1NC(=O)[C@H](CO)NC(=O)[C@@H](CC(=O)O)NC(=O)[C@H](CO)NC(=O)[C@@H](CCCN=C(N)N)NC(=O)[C@H](N)CSSC[C@H](C(N)=O)NC1=O
0.06,,,CC[C@H](C)[C@@H]1NC(=O)[C@@H](CCCN=C(N)N)NC(=O)[C@H](N)CSSC[C@H](C(N)=O)NC(=O)[C@@H](CC(C)C)NC(=O)[C@H]([C@@H](C)O)NC(=O)[C@@H](CC(=O)O)NC1=O
0.09,,,CC(C)C[C@H]1NC(=O)[C@H]([C@@H](C)O)NC(=O)[C@@H](CC(=O)O)NC(=O)[C@H](CO)NC(=O)[C@@H](Cc2ccccc2)NC(=O)[C@H](N)CSSC[C@H](C(N)=O)NC1=O
2.8,,,CC(C)C[C@H]1NC(=O)[C@H]([C@@H](C)O)NC(=O)[C@@H](CC(=O)O)NC(=O)[C@H](CO)NC(=O)[C@@H](Cc2c[nH]cn2)NC(=O)[C@H](N)CSSC[C@H](C(N)=O)NC1=O
,1300,12100,"CSCC[C@H](NC(=O)[C@H](CC(C)C)NC(=O)[C@H](Cc1c[nH]c2ccccc12)NC(=O)[C@H](CCCN=C(N)N)NC(=O)[C@H](CCC(=O)O)NC(=O)[C@H](Cc1c[nH]c2ccccc12)NC(C)=O)C(=O)N[C@@H](CC(=O)O)C(=O)N[C@H]1CSSC[C@@H](C(=O)NCC(=O)N[C@@H](CCC(=O)O)C(=O)N[C@@H](CO)C(=O)N[C@@H](Cc2c[nH]cn2)C(=O)N[C@@H](CCC(N)=O)C(=O)N[C@@H](CCC(=O)O)C(N)=O)NC(=O)[C@H](CC(C)C)NC(=O)[C@H]([C@@H](C)O)NC(=O)[C@H](CC(=O)O)NC(=O)[C@H](CO)NC(=O)[C@H](CCCN=C(N)N)NC1=O (HELM PEPTIDE1{[ac].W.E.R.W.L.M.D.C.R.S.D.T.L.C.G.E.S.H.Q.E.[am]}$PEPTIDE1,PEPTIDE1,9:R3-15:R3$$$V2.0)"
,190,4200,"CSCC[C@H](N)C(=O)N[C@@H](CC(=O)O)C(=O)N[C@H]1CSSC[C@@H](C(=O)NCC(=O)N[C@@H](CCC(=O)O)C(N)=O)NC(=O)[C@H](CC(C)C)NC(=O)[C@H]([C@@H](C)O)NC(=O)[C@H](CC(=O)O)NC(=O)[C@H](CO)NC(=O)[C@H](CCCNC(=N)N)NC1=O (HELM PEPTIDE1{M.D.C.R.S.D.T.L.C.G.E.[am]}$PEPTIDE1,PEPTIDE1,3:R3-9:R3$$$V2.0)"
,550,50,CC(C)C[C@@H]1NC(=O)[C@H]([C@@H](C)O)NC(=O)[C@H](CC(=O)O)NC(=O)[C@H](CO)NC(=O)[C@H](Cc2ccccc2)NC(=O)[C@@H](N)CSSC[C@@H](C(N)=O)NC1=O
,> 100000,> 100000,"CC(C)C[C@@H]1NC(=O)[C@H]([C@@H](C)O)NC(=O)[C@H](CCC(N)=O)NC(=O)[C@H](CO)NC(=O)[C@H](CCCNC(=N)N)NC(=O)[C@@H](N)CSSC[C@@H](C(N)=O)NC1=O (HELM PEPTIDE1{C.R.S.Q.T.L.C.[am]}$PEPTIDE1,PEPTIDE1,1:R3-7:R3$$$V2.0)"
,120,4200,CC(C)C[C@@H]1NC(=O)[C@H]([C@@H](C)O)NC(=O)[C@H](CC(=O)O)NC(=O)[C@H](CO)NC(=O)[C@H](CCCNC(=N)N)NC(=O)[C@@H](N)CSSC[C@@H](C(N)=O)NC1=O
,340,8800,"CSCC[C@H](N)C(=O)N[C@@H](CC(=O)O)C(=O)N[C@H]1CSSC[C@@H](C(=O)NCC(N)=O)NC(=O)[C@H](CC(C)C)NC(=O)[C@H]([C@@H](C)O)NC(=O)[C@H](CC(=O)O)NC(=O)[C@H](CO)NC(=O)[C@H](CCCN=C(N)N)NC1=O (HELM PEPTIDE1{M.D.C.R.S.D.T.L.C.G.[am]}$PEPTIDE1,PEPTIDE1,3:R3-9:R3$$$V2.0)"
,23000,40000,"C[C@@H]1NC(=O)[C@H]([C@@H](C)O)NC(=O)[C@H](CC(=O)O)NC(=O)[C@H](CO)NC(=O)[C@H](CCCN=C(N)N)NC(=O)[C@@H](N)CSSC[C@@H](C(N)=O)NC1=O (HELM PEPTIDE1{C.R.S.D.T.A.C.[am]}$PEPTIDE1,PEPTIDE1,1:R3-7:R3$$$V2.0)"
,110,3800,"CC(C)C[C@@H]1NC(=O)[C@H]([C@@H](C)O)NC(=O)[C@H](CC(=O)O)NC(=O)[C@H](CO)NC(=O)[C@H](CCCNC(=N)N)NC(=O)[C@@H](N)CSSC[C@@H](C(=O)NCC(N)=O)NC1=O (HELM PEPTIDE1{C.R.S.D.T.L.C.G.[am]}$PEPTIDE1,PEPTIDE1,1:R3-7:R3$$$V2.0)"
,2100,7400,CC(C)C[C@@H]1NC(=O)[C@H]([C@@H](C)O)NC(=O)[C@H](CC(=O)O)NC(=O)[C@H]([C@@H](C)O)NC(=O)[C@H](CCCN=C(N)N)NC(=O)[C@@H](N)CSSC[C@@H](C(N)=O)NC1=O
,290,14000,CC(C)C[C@@H]1NC(=O)[C@H](CO)NC(=O)[C@H](CC(=O)O)NC(=O)[C@H](CO)NC(=O)[C@H](CCCNC(=N)N)NC(=O)[C@@H](N)CSSC[C@@H](C(N)=O)NC1=O
,1100,2800,"CC(C)C[C@@H]1NC(=O)[C@H]([C@@H](C)O)NC(=O)[C@H](CC(=O)O)NC(=O)[C@H](CO)NC(=O)[C@H](C)NC(=O)[C@@H](N)CSSC[C@@H](C(N)=O)NC1=O (HELM PEPTIDE1{C.A.S.D.T.L.C.[am]}$PEPTIDE1,PEPTIDE1,1:R3-7:R3$$$V2.0)"
,2200,3200,CSCC[C@@H]1NC(=O)[C@H](CCCN=C(N)N)NC(=O)[C@@H](N)CSSC[C@@H](C(N)=O)NC(=O)[C@H](CC(C)C)NC(=O)[C@H]([C@@H](C)O)NC(=O)[C@H](CC(=O)O)NC1=O
